Test results: PMC3578163 (Chemical research in toxicology, 2013)
Where two headings read alike, the source gives them in different places.

Legend:
[1] = target: T1, hpol ι^26–446 (Homo sapiens, UniProt Q9UNA4); assay: steady-state single-nucleotide; type: biochemical; details: for kcat: dCTP insertion
T1 sequence (Q9UNA4 26-446): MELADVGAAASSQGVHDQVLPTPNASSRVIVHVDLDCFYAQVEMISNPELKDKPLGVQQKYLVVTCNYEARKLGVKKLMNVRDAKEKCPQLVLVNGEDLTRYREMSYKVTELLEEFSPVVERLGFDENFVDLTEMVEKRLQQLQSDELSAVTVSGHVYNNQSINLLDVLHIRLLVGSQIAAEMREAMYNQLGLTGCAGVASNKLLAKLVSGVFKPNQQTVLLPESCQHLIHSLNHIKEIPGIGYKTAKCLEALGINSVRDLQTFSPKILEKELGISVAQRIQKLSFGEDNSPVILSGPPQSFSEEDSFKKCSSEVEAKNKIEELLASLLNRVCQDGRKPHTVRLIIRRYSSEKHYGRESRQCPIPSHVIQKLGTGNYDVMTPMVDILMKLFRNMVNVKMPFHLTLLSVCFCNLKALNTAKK
Summary of the method: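 Single dCTP insertion on a FAM-labelled primer-template: 5 nM enzyme, 100 nM DNA. Started with dCTP (10 concentrations, 1–1500 μM) plus 2 mM Mg²⁺. MK886 at 20 nM, 50 nM, 1 μM or 10 μM, or DMSO. Time points quenched with 95% formamide/20 mM EDTA; products resolved on 16% acrylamide/7 M urea gels. Velocities fitted to Michaelis–Menten; kcat and KM taken after enzyme correction.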

[2] = system: peroxisome proliferator activated receptor alpha (PPARα); details: FLAP-independent inhibition of PPARα; cited from earlier work
[3] = system: COX1; details: read-out: IC50 value for COX1 inhibition; in vitro activity assays; cited from earlier work
[4] = target: T2, hpol η^1–437 (Homo sapiens, UniProt Q9Y253); assay: polymerase-catalyzed primer extension; type: biochemical; details: read-out: IC50 for inhibition of DNA polymerase activity; all four dNTPs 0.25 mM, MgCl2 5 mM; 20 nM enzyme, 200 nM DNA, 37 °C
T2 sequence (Q9Y253 1-437): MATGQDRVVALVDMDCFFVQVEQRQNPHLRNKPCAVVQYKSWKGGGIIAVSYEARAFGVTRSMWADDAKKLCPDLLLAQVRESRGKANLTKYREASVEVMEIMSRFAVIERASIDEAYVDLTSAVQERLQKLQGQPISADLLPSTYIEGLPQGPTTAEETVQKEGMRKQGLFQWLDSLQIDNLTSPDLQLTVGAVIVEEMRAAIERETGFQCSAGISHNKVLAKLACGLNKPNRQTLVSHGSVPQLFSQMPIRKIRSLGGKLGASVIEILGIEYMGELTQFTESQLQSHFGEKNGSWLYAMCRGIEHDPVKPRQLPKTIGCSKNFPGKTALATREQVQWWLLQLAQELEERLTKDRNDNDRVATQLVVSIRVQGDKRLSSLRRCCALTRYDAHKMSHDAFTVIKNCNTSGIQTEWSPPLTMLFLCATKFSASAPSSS

[5] = target: T3, hpol ι^1–446 (Homo sapiens, UniProt Q9UNA4); assay: polymerase-catalyzed primer extension; type: biochemical; details: read-out: IC50 for inhibition of DNA polymerase activity; all four dNTPs 0.25 mM, MgCl2 5 mM; 20 nM enzyme, 200 nM DNA, 37 °C
T3 sequence (Q9UNA4 1-446): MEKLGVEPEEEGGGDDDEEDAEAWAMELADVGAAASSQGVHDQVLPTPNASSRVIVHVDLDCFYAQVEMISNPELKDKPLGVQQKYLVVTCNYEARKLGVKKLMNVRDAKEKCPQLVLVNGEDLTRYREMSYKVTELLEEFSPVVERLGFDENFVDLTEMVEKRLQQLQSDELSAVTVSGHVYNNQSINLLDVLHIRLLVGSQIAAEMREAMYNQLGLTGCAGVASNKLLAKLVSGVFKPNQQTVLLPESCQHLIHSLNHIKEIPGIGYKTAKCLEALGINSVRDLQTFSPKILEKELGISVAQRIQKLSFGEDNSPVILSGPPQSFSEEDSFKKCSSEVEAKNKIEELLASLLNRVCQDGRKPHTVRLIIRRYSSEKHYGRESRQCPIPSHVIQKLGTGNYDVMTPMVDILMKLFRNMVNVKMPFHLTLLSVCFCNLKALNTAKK

[6] = system: DNA synthesis in cell culture; details: cited from earlier work
[7] = target: T1, hpol ι^26–446; assay: polymerase-catalyzed primer extension; type: biochemical; details: read-out: IC50 for inhibition of DNA polymerase activity; all four dNTPs 0.25 mM, MgCl2 5 mM; 20 nM enzyme, 200 nM DNA, 37 °C
[8] = target: T4, hpol κ^19–526 (Homo sapiens, UniProt Q9UBT6); type: binding; details: for Kd: read-out: Kd,DNA (polymerase binding to primer-template DNA)
T4 sequence (Q9UBT6 19-526): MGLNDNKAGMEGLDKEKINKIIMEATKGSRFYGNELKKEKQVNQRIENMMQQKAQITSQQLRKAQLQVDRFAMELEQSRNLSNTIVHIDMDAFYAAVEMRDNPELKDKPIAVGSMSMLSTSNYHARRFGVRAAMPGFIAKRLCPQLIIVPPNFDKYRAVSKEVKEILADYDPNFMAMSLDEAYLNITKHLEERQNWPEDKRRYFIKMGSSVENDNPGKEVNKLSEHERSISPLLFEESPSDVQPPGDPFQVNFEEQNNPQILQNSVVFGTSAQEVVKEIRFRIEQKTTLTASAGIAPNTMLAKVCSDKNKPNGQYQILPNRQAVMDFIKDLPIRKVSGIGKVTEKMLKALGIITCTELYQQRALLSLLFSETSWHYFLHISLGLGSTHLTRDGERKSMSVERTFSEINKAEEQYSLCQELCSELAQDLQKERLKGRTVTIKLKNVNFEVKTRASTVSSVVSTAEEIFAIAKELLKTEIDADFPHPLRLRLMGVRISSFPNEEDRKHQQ
Summary of the method: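 Recombinant human polymerase (His/GST-tagged, expressed in E. coli BL21(DE3), tags cleaved) titrated into 2 nM FAM-labelled 13/18-mer primer-template at 25 °C. Buffer: 50 mM HEPES pH 7.5, 10 mM KOAc, 10 mM MgCl₂, 0.1 mM ZnCl₂, 0.1 mM EDTA, 10% DMSO, 0.1 mg/mL BSA. MK886 at 0–250 μM, with DMSO as control. Polarization read at ex 485/em 525 nm. Kd fitted with total DNA held constant.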

kcat ([1]; 0.02 μM MK886): 0.0233 ± 0.0017 s⁻¹
Fold decrease in kcat/KM,dNTP ([1]; 0.02 μM MK886 vs no inhibitor): 1.5
kcat ([1]; 0.05 μM MK886): 0.02 ± 0.0017 s⁻¹
Fold decrease in kcat/KM,dNTP ([1]; 0.05 μM MK886 vs no inhibitor): 2.1
kcat ([1]; 1 μM MK886): 0.0267 ± 0.0017 s⁻¹
Fold decrease in kcat/KM,dNTP ([1]; 1 μM MK886 vs no inhibitor): 2.1
kcat ([1]; 10 μM MK886): 0.025 ± 0.0017 s⁻¹
Fold decrease in kcat/KM,dNTP ([1]; 10 μM MK886 vs no inhibitor): 2.8
mechanism of inhibition of DNA polymerase activity ([1]; single-nucleotide insertion, kcat and Km,dNTP both altered): mixed-model of inhibition
IC50 [4]: 45.8 ± 8.4 µM
IC50 [5]: 15.1 ± 2.1 µM
IC50 [7]: 8.2 ± 0.6 µM
change in binding affinity for hpol κ relative to that observed for hpol ι^26–446 ([8]; hpol κ vs hpol ι^26–446): ~ 2 fold
Kd ([8]; 25 μM MK886): 0.026 ± 0.0091 µM
Kd ([8]; 50 μM MK886): 0.0241 ± 0.0094 µM
Kd ([8]; 100 μM MK886): 0.0313 ± 0.0121 µM
Kd ([8]; 150 μM MK886): 0.0704 ± 0.0157 µM
Kd ([8]; 250 μM MK886): 0.0679 ± 0.0171 µM
Compound: CC(C)c1ccc2c(c1)c(SC(C)(C)C)c(CC(C)(C)C(=O)O)n2Cc1ccc(Cl)cc1 [MK886, 3-[1-(4-chlorobenzyl)-3-t-butyl-thio-5-isoproylindol-2-yl]-2,2-dimethylpropanoic acid]
concentration at which apoptosis is induced [2]: above 10 μM
IC50 [3]: 8 µM
concentration at which DNA synthesis/replication is inhibited [6]: ≥ 1 µM
